# Screens deposited in PubChem by Johns Hopkins Ion Channel Center.
# RGS4 pot – potentiators or activators of RGS4; HEK293 M3R/inducible RGS4, carbachol calcium flux Fluo4; hits give low values; B-score at 10 µM; actives 0.92% (n = 310,000); AID 463111;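 active = B-score of the integrated calcium signal more than 4 SD below the library mean, with starting fluorescence not abnormally high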;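 note: negative B-score means reduced calcium response which marks RGS4 activation or potentiation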
#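 System – HEK293 FlpIn-TREx cells, stable M3R, doxycycline-inducible RGS4 · Reagent – ECmax carbachol challenge · Times – compound preincubation 20 min at room temperature before agonist · Technique – Fluo4 fluorescence kinetic imaging of calcium · Measure – B score of integrated Fluo4 ratio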
# RGS4 inh – inhibitors of human RGS4; P49798; HEK293 M3R/RGS4 inducible, Fluo-4 calcium flux; hits give high values; triggered by carbachol at its EC20; B-score at 10 µM; actives 0.45% (n = 310,000); AID 463165;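 active = B-score, a plate-corrected calcium signal, over three deviations above library mean, with baseline fluorescence within five deviations of library mean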;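 note: RGS4 expression induced by doxycycline in cells with stable M3 receptor; B-score is computed from the integrated fluorescence ratio over baseline after carbachol; higher B-score means a larger calcium signal and so more RGS4 inhibition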
# Target sequence (P49798 whole entry, looked up): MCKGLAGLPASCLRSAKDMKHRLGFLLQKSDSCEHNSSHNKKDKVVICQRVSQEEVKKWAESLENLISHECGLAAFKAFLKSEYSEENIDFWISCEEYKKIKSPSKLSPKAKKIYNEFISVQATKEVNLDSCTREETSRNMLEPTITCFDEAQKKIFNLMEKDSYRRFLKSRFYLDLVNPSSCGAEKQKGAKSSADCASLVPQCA
# MrgX1 antag – human MrgX1 receptor antagonism, primary screen | MRGX1-HEK293 calcium flux, Fluo-4, BAM8-22 antagonism; hits give low values | B-score at 10 µM | actives 1.3% (n = 310,000) | AID 588676;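 active = calcium-response B-score plate-corrected more than 3 library SD below zero, starting fluorescence within 5 deviations, no agonist response on first addition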;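 note: peak minus trough fluorescence over baseline after final BAM8-22 challenge near maximal dose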
# Target sequence (Q96LB2 whole entry, looked up): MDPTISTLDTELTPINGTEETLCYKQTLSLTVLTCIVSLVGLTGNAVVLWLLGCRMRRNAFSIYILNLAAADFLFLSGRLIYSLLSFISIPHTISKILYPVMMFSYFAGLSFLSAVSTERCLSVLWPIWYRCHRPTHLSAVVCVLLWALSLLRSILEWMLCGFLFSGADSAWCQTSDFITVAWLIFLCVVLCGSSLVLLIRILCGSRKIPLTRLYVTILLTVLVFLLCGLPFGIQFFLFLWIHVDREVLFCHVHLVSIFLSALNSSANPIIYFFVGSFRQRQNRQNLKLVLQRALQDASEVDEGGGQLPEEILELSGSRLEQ
# MrgX1 PAM – human MrgX1 positive allosteric modulation, primary screen; MrgX1-HEK293, Fluo-4 calcium flux, FDSS; hits give high values; Q96LB2; B-score at 10 µM; actives 0.63% (n = 310,000);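 active = plate-corrected calcium response at least 3 library SD above typical, normal starting fluorescence, not activating the receptor alone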;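 note: compound read alongside a low EC10 to EC30 dose of BAM8-22 agonist; peak minus trough fluorescence over baseline measured at the second addition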
# MrgX1 ag – human MrgX1 receptor agonism, primary screen; actives 0.44% (n = 310,000); MrgX1-HEK293 cells, Fluo-4 calcium fluorescence, agonist mode; hits give high values; Q96LB2; B-score at 10 µM;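 active = calcium response B-score plate-corrected fluorescence ratio at least 3 library SD, with starting fluorescence B-score inside 5 SD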
#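 Material – MrgX1-expressing HEK293 cells · Input – 15,000 cells seeded per well · Dosing – compound as first of three additions · Times – overnight seeding, then 1 h dark dye loading · Measured by – kinetic Fluo-4 NW fluorescence of intracellular calcium · Read-out – B-scored fluorescence response ratio · Benchmarks – positive and negative control wells on each plate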
# MrgX1 PAM conf – reconfirmed allosteric activator of human MrgX1 receptor | shares compounds with MrgX1 PAM | MrgX1-HEK293, Fluo-4 calcium fluorescence, FDSS | AID 602413 | activation (ratio percentage), % at 10 µM | actives 13% (n = 1,200);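 active = ratio at least 3 SD above the weak peptide control, stable starting fluorescence, no direct agonism earlier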;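 note: compound followed by low BAM8-22 agonist challenge near EC20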
# MrgX1 antag conf – human MrgX1 receptor antagonism, re-confirmation screen | shares compounds with MrgX1 antag | actives 19% (n = 2,300) | remaining BAM8-22 calcium response % of control (hits give low values), % at 10 µM | MrgX1-HEK293, BAM8-22 calcium flux, Fluo-4; hits give low values;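 active = remaining agonist calcium response no higher than 100% minus 3 SD of agonist-only control wells, with starting fluorescence near control levels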;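 note: agonist BAM8-22 given at a near maximal EC90 to ECmax level; peak minus minimum fluorescence divided by baseline after agonist addition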
# HEK293 Ca flux – counter-screen for MrgX1 antagonists: effect in parental HEK293 cells; shares compounds with MrgX1 antag; AID 624111; actives 2% (n = 4,000); Fluo-4 calcium fluorescence, FDSS; fluorescence ratio F(max-min)/F0 at 10 µM;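 active = duplicate-averaged calcium fluorescence ratio at least three times the standard deviation of buffer wells, a nonspecific response in parental cells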
# HEK293 Ca counter – counter-screen for MrgX1 allosteric activators: effect in parental HEK293 cells. shares compounds with MrgX1 antag. parental HEK293 calcium flux, Fluo-4 fluorescence ratio; hits give high values. fluorescence ratio F(max-min)/F0 at 10 µM. actives 0.4% (n = 4,000). AID 624114;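 active = calcium fluorescence ratio, averaged over duplicates, at least 3 SD of the buffer-well ratio, meaning a nonspecific response in receptor-free cells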;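 note: untransfected parental HEK293 lacking MrgX1 used as counterscreen for MrgX1 allosteric activators; fluorescence change taken during the second addition on a kinetic imager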
# HEK293 Ca cntr2 – MrgX1 activator counter-screen hit in parental HEK293 cells. fluorescence ratio F(max-min)/F0 at 10 µM. shares compounds with MrgX1 antag. actives 8.7% (n = 4,000). Fluo-4 calcium fluorescence (FDSS); hits give high values. AID 624115;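 active = calcium fluorescence ratio at least three times the spread of buffer wells, meaning a non-specific response in parental cells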
# The depositor's hits bear a star; i = inactive; . = no result shown. Shown are actives, neighbours in structure and some others; about 3.5% of the full set was active somewhere.
SMILES,RGS4 pot,RGS4 inh,MrgX1 antag,MrgX1 PAM,MrgX1 ag,MrgX1 PAM conf,HEK293 Ca flux,HEK293 Ca counter,HEK293 Ca cntr2,others
COc1ccc(CCC(=O)OCC(=O)Nc2ccccc2)cc1,i,i,i,i,i,.,.,.,.,
COc1cc(OC)c(C(=O)NC23CC4CC(CC(C4)C2)C3)cc1OC,i,i,i,i,i,.,.,.,.,
O=C(NCCc1cn2ccccc2n1)c1cc(COc2ccc3ncccc3c2)on1,i,i,i,8.9*,i,5.7%*,i,i,i,
O=C(O)CCCNS(=O)(=O)/C=C/c1ccccc1,i,i,i,i,i,.,.,.,.,
CCOC(=O)c1c(NC(=O)C2CCCCC2C(=O)O)sc2c1CCCCC2 (stereo not given),i,i,i,16*,i,i,i,i,i,
COc1cc(NC(=O)C2=C(C)OCCS2)c(Cl)cc1C(=O)NCCN(C)C,i,i,i,i,i,.,.,.,.,
COc1ccc(OC)c2sc(N(CCN(C)C)C(=O)c3cc(Cl)sc3Cl)nc12,i,i,i,21*,i,i,i,i,i,
CC(C)N(C(=O)COc1ccc(Br)cc1Cl)C(C)C,i,i,i,21*,i,6.4%*,i,i,i,
Fc1cccc(-c2cc3nc4c(c(N5CCC6(CC5)OCCO6)n3n2)CCCC4)c1,i,i,i,7.6*,i,i,i,i,i,
O=C(CSc1nnc(CNC(=O)c2ccccc2F)o1)NC1CCCCC1,i,i,i,6.5*,i,i,i,i,i,
O=C(CN1CCC(O)(c2cccc(F)c2)CC1)NCCc1c[nH]c2ccccc12,i,i,i,7.6*,i,i,i,i,i,
CCC(=O)N(Cc1cc2cc(C)c(C)cc2[nH]c1=O)C1CCCCC1,i,i,i,7.6*,i,i,i,i,i,
Cc1cccc(OCC(=O)NCCNC(=O)c2ccccn2)c1,i,i,i,i,i,.,.,.,.,
CC(C)(C)C(=O)/C(=C/c1ccc(Cl)cc1)n1cncn1,i,i,i,i,i,.,.,.,.,
O=C(O)C1Sc2[nH]c(=O)sc2C2c3cc(Br)ccc3OC(=O)C12 (stereo not given),i,i,i,6.5*,i,i,i,i,i,
NS(=O)(=O)c1ccc(NC(=O)CSc2ncccn2)cc1,i,i,i,16*,i,i,i,i,i,
Cc1cc(NC(=O)c2cccs2)ncc1NC(=O)C(C)(C)C,i,i,i,i,i,.,.,.,.,
CCOCCc1c(O)nc(SCC(=O)N2CCOCC2)[nH]c1=O,i,i,i,i,i,.,.,.,.,
COc1cc(-c2noc(C)c2-c2ccc(N(C)C)nc2)cc(OC)c1OC,i,i,-5*,7.7*,i,i,i,i,i,MrgX1 antag conf=i
Cc1cc(C)c(C)c(S(=O)(=O)NCc2ccc(C(=O)N3CCOCC3)cc2)c1C,i,i,i,i,i,.,.,.,.,
COc1cc(OC)cc(C2=NC3(CCC(C)CC3)NC2=S)c1 (stereo not given),i,i,i,6.6*,i,i,i,i,i,
CCSc1nc2c(c(=O)[nH]1)C(c1cccnc1)C(C(=O)OC)=C(C)N2 (stereo not given),i,i,i,8.5*,i,i,i,i,i,
COc1ccc(N2CCN(C(=O)c3ccc(NC(=O)C4=CSCCO4)cc3)CC2)cc1,i,i,i,i,i,.,.,.,.,
COc1ccc(C(=O)Nc2scc(-c3ccc(Cl)cc3Cl)c2C(N)=O)cc1,i,i,i,27*,i,20%*,i,i,i,
CCOc1cc(C)c(Cl)cc1S(=O)(=O)N(CC)CC,i,i,i,7.5*,i,i,i,i,i,
SMILES,RGS4 pot,RGS4 inh,MrgX1 antag,MrgX1 PAM,MrgX1 ag,MrgX1 PAM conf,HEK293 Ca flux,HEK293 Ca counter,HEK293 Ca cntr2,others
CCOC(=O)c1sc(NS(=O)(=O)c2ccccc2Cl)nc1C,i,i,i,12*,i,i,i,i,i,
O=C(CSc1nnc2ccccn12)Nc1ccc(S(=O)(=O)N2CCOCC2)cc1,i,i,i,i,i,.,.,.,.,
CCOC(=O)c1c(C)nc2ccccc2c1-c1ccccc1,i,i,i,7.6*,i,i,i,i,i,
CCN1CCc2c(sc(NC(=O)COc3ccccc3)c2C(=O)OC)C1,i,i,i,i,i,.,.,.,.,
CC(C)(C)c1cc(N)n2nc(C(C)(C)C)cc2n1,i,i,i,7.7*,i,i,i,i,i,
COc1ccc(CNc2cccc(F)c2)cc1Br,i,i,i,6.5*,i,i,i,i,i,
CCc1ccc(OCC(=O)NC2CCCCC2)c(Br)c1,i,i,i,8.3*,i,i,i,i,i,
COc1ccc(C(=O)CSc2nc3ncccc3[nH]2)cc1OC,i,i,i,i,i,.,.,.,.,
CCOc1ccc(CCNC(=O)c2cccc(S(=O)(=O)N3CCN(C(C)=O)CC3)c2)cc1OCC,i,i,i,i,i,.,.,.,.,
Cn1ccnc1SCC(=O)Nc1ccc(Cl)cn1,i,i,i,i,i,.,.,.,.,
Cc1cc(-c2ccccc2)nc(N/N=C/c2ccccc2)n1,i,i,i,i,i,.,.,.,.,
